Data published in ChEMBL document CHEMBL2424622, “Development of amino-pyrimidine inhibitors of c-Jun N-terminal kinase (JNK): kinase profiling guided optimization of a 1,2,3-benzotriazole lead” (Bioorg Med Chem Lett, 2013).

Legend:
[1] = target: Ribosomal protein S6 kinase alpha-4 (Homo sapiens) (UniProt O75676); assay: Competitive binding affinity to RPS6KA4 kinase domain 2 (unknown origin) at 10 uM in presence of ATP relative to control
[2] = target: Serine/threonine-protein kinase PLK1 (Homo sapiens) (UniProt P53350); assay: Competitive binding affinity to PLK1 (unknown origin) at 10 uM in presence of ATP relative to control
[3] = target: TGF-beta receptor type-2 (Homo sapiens) (UniProt P37173); assay: Competitive binding affinity to TGFBR2 (unknown origin) at 10 uM in presence of ATP relative to control
[4] = target: T1, Tyrosine-protein kinase JAK3 (Homo sapiens) (UniProt P52333); assay: Competitive binding affinity to JAK3 kinase domain 2 (unknown origin) at 10 uM in presence of ATP relative to control
T1 sequence (whole entry): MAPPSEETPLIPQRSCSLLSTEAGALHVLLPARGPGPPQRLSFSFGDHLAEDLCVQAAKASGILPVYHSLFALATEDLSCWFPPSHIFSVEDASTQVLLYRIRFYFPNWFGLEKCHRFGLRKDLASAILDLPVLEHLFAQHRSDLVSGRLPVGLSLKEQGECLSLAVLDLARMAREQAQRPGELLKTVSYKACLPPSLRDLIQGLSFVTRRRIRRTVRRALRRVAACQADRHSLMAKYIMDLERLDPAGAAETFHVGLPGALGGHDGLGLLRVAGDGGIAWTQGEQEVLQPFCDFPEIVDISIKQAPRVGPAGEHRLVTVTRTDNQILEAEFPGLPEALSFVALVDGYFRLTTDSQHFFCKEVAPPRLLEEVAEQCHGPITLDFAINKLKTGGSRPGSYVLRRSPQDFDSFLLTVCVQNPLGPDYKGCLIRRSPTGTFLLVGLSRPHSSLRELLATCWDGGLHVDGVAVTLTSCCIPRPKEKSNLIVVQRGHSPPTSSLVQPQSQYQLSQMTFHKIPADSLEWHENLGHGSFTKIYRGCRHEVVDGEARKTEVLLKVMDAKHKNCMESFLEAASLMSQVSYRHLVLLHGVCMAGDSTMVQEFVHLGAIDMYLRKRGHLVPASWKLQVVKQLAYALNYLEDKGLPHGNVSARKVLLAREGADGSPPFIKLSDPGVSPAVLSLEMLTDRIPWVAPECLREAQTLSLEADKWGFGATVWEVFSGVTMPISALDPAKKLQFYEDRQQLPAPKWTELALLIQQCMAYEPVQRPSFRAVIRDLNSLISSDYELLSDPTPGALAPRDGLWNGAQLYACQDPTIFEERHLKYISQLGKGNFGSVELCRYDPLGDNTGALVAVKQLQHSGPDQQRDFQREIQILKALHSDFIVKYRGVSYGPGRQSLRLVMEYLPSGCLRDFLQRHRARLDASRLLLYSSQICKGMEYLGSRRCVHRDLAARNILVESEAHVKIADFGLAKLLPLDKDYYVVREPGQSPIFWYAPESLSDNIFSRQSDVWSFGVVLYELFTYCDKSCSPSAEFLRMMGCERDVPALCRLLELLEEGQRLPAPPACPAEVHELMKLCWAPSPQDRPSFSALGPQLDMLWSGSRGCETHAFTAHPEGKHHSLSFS

[5] = organism: Homo sapiens; assay: Competitive binding affinity to EGFR E746 to A750 deletion mutant (unknown origin) at 10 uM in presence of ATP relative to control
Outline: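 Screened at 10 µM in an in vitro ATP-site competition binding assay across a diverse panel of 128 kinases, with this kinase as one panel member. Readout is binding relative to control.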

[6] = target: Mitogen-activated protein kinase 6 (Homo sapiens, UniProt Q16659); assay: Competitive binding affinity to ERK3 (unknown origin) at 10 uM in presence of ATP relative to control
[7] = target: Ribosomal protein S6 kinase alpha-4 (Homo sapiens) (UniProt O75676); assay: Competitive binding affinity to RPS6KA4 kinase domain 1 (unknown origin) at 10 uM in presence of ATP relative to control
[8] = tested on: Epidermal growth factor receptor (Homo sapiens), P00533 [G719C]; assay: Competitive binding affinity to EGFR G719C mutant (unknown origin) at 10 uM in presence of ATP relative to control
Outline: (§1)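 In vitro ATP-site competition binding assay, part of profiling against a diverse panel of 128 kinases. Each compound was tested at a single concentration of 10 µM. Kinome selectivity was summarized as S15 selectivity scores.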

[9] = target: T2, Mitogen-activated protein kinase 15 (Homo sapiens) (UniProt Q8TD08); assay: Competitive binding affinity to ERK8 (unknown origin) at 10 uM in presence of ATP relative to control
T2 sequence (whole entry): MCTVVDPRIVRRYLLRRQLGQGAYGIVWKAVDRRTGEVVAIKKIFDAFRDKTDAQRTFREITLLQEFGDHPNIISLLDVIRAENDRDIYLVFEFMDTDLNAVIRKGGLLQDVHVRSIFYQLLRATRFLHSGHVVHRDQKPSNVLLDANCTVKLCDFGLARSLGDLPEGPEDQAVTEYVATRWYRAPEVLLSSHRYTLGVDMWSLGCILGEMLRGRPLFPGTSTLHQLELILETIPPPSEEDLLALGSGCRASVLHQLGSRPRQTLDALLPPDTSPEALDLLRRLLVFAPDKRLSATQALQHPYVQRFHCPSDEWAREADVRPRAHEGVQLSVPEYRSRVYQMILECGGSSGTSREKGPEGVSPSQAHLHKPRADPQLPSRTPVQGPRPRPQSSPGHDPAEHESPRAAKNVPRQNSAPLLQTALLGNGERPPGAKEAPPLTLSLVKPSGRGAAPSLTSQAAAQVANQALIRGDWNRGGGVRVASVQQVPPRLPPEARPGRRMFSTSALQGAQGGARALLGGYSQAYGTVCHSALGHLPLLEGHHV

[10] = target: Serine/threonine-protein kinase 32C (Homo sapiens) (UniProt Q86UX6); assay: Competitive binding affinity to YANK3 (unknown origin) at 10 uM in presence of ATP relative to control
[11] = tested on: Fibroblast growth factor receptor 3 (Homo sapiens), P22607 [G697C]; assay: Competitive binding affinity to FGFR3 G697C mutant (unknown origin) at 10 uM in presence of ATP relative to control; outline: as §1
[12] = target: Epithelial discoidin domain-containing receptor 1 (Homo sapiens) (UniProt Q08345); assay: Competitive binding affinity to DDR1 (unknown origin) at 10 uM in presence of ATP relative to control
[13] = organism: Homo sapiens; assay: Selectivity ratio of IC50 for human JNK2 to IC50 for human JNK1
Outline: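 JNK1 and JNK2 activities were each measured as phosphorylation of GST-ATF2 (19–96) with [γ-33P]ATP, and IC50s were determined for each enzyme. The ratio is JNK2 IC50 over JNK1 IC50. IC50s are the mean of at least three experiments.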

Chain of TGF-beta receptor type-2 (Homo sapiens) (P37173 whole entry, the tested form may be a part): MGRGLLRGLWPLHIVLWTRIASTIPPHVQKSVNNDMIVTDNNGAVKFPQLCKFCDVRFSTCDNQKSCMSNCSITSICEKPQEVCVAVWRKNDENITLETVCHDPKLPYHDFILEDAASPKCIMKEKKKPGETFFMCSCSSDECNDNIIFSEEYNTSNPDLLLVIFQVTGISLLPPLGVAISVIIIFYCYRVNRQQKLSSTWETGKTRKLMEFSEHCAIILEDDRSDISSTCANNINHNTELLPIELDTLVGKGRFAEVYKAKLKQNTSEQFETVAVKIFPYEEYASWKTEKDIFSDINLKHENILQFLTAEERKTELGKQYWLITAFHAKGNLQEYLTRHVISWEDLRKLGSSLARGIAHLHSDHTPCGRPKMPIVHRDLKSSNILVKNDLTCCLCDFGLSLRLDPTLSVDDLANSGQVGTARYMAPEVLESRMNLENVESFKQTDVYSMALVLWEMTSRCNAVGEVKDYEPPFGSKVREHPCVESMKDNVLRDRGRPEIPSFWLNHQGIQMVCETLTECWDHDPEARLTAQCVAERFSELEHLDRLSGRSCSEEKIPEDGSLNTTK
Chain of Serine/threonine-protein kinase PLK1 (Homo sapiens) (P53350 whole entry): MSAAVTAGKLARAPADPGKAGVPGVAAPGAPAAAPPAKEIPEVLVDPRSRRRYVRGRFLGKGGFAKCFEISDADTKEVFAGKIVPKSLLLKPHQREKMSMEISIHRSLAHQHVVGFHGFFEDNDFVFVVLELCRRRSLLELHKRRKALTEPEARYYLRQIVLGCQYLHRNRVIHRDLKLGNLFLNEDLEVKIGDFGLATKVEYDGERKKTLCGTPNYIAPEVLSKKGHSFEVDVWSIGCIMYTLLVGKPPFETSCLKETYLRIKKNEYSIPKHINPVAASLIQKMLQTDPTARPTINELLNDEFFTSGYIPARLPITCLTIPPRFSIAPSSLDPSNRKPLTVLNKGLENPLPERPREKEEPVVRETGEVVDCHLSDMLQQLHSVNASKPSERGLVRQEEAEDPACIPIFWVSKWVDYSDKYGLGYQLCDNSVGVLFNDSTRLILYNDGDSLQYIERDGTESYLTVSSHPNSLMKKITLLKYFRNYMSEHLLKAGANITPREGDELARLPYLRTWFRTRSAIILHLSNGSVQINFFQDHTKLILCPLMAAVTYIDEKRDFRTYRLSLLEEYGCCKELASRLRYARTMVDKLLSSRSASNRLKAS
Chain of Ribosomal protein S6 kinase alpha-4 (Homo sapiens) (O75676 whole entry, looked up, the tested form may be a part): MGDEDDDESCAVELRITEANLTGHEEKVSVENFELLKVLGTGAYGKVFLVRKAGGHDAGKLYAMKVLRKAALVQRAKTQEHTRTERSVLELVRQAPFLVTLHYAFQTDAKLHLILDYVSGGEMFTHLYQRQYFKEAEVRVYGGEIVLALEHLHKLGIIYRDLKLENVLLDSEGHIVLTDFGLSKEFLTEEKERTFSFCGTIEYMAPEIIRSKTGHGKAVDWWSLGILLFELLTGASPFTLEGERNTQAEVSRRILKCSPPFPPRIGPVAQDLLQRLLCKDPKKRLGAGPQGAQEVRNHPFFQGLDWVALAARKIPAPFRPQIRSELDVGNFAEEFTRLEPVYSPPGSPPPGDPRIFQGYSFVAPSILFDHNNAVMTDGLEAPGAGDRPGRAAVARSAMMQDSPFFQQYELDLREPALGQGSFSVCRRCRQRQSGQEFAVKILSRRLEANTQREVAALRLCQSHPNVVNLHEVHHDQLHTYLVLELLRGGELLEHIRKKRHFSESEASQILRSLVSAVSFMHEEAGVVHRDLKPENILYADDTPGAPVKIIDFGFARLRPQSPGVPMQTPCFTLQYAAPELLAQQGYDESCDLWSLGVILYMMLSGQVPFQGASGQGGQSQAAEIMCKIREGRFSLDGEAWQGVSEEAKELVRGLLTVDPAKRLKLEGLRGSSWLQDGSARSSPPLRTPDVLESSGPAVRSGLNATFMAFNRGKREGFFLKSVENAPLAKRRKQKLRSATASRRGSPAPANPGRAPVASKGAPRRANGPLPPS
Chain of Serine/threonine-protein kinase 32C (Homo sapiens) (Q86UX6 whole entry): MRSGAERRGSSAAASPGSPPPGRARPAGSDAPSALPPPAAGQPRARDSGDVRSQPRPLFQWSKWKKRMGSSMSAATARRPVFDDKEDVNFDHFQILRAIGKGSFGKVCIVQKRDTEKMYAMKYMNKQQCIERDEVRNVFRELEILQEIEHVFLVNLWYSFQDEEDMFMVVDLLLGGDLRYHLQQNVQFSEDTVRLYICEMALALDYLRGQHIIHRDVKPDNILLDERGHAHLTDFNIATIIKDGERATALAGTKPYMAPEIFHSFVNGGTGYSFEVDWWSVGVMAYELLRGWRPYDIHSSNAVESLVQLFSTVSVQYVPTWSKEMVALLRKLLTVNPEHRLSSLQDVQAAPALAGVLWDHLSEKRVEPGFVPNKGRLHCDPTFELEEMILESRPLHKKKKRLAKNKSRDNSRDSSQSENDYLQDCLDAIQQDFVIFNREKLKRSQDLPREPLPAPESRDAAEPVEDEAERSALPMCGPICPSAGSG
Chain of Mitogen-activated protein kinase 6 (Q16659 whole entry, the tested form may be a part): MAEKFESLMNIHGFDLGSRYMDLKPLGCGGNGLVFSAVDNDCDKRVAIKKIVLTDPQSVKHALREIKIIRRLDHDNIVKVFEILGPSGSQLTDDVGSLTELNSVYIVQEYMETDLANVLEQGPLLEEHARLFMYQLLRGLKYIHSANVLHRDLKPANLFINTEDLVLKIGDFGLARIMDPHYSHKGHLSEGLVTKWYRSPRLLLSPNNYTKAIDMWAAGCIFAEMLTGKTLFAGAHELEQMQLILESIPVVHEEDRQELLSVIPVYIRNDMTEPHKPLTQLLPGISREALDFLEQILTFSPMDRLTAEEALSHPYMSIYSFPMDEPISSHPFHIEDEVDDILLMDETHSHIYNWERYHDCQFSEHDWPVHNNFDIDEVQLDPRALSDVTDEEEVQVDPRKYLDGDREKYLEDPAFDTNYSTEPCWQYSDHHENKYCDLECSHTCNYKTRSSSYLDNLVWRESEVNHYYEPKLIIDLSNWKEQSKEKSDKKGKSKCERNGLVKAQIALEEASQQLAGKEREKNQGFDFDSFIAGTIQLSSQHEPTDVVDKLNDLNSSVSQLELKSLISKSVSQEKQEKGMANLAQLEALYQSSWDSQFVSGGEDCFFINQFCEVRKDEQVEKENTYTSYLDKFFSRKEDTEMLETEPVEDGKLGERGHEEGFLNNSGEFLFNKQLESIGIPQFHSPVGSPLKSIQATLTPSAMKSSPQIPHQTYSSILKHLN
Chain of Epidermal growth factor receptor (Homo sapiens), P00533 [G719C] (P00533 whole entry G719C): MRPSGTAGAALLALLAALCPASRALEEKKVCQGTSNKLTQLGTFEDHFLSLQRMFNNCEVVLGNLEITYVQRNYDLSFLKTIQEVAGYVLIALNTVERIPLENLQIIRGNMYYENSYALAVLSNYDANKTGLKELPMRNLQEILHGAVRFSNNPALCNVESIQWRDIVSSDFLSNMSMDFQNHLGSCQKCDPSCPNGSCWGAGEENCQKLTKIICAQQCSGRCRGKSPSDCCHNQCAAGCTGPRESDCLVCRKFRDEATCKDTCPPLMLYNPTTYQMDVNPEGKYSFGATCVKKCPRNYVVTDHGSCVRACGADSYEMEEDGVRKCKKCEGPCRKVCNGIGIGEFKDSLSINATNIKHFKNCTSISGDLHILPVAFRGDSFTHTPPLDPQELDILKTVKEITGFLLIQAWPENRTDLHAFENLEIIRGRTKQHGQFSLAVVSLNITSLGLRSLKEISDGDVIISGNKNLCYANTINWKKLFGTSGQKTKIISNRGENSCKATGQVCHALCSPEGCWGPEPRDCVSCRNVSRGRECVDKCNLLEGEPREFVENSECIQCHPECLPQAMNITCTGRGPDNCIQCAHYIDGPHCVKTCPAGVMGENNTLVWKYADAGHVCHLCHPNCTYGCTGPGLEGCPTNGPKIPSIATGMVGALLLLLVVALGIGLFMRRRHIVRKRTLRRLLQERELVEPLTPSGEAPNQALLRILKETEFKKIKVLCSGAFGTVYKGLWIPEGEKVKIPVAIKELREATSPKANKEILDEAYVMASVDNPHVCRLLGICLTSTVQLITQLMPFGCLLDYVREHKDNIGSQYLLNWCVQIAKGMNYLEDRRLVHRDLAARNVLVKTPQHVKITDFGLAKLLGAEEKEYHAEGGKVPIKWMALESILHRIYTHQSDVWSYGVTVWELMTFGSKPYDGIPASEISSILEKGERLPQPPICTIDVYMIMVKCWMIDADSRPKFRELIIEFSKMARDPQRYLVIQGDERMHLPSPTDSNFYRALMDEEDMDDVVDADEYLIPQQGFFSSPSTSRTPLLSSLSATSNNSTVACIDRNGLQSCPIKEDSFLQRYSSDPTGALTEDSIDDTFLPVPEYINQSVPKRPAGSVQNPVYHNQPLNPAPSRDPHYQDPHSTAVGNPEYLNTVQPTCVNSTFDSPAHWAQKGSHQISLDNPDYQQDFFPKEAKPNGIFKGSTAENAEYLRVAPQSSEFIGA

SMILES	inhibition [1] [%]	inhibition [2] [%]	inhibition [3] [%]	inhibition [4] [%]	inhibition [5] [%]	inhibition [6] [%]	inhibition [7] [%]	inhibition [8] [%]	inhibition [10] [%]	inhibition [11] [%]	inhibition [12] [%]	Ratio IC50 [13]	inhibition [9] [%]
N[C@H]1CC[C@H](Nc2nccc(-n3nnc4ccccc43)n2)CC1	–	–	–	–	–	–	–	–	–	–	–	4	–
O[C@H]1CC[C@H](Nc2nccc(-c3n[nH]c4ccccc34)n2)CC1	–	< 50	–	–	< 50	–	99	< 50	< 50	< 50	–	–	–
CS(=O)(=O)CCCOc1cccc2c1ccn2-c1ccnc(N[C@H]2CC[C@H](C(=O)N3CCC(O)CC3)CC2)n1	–	–	–	–	–	> 85	–	–	–	–	–	–	> 85
O=C([C@H]1CC[C@H](Nc2nccc(-n3nnc4ccccc43)n2)CC1)N1CCOCC1	–	–	–	–	–	–	–	–	–	–	–	4	–

Second part, led by results:

inhibition [1] [%]	inhibition [2] [%]	inhibition [3] [%]	inhibition [4] [%]	inhibition [5] [%]	inhibition [6] [%]	inhibition [7] [%]	inhibition [8] [%]	inhibition [10] [%]	inhibition [11] [%]	inhibition [12] [%]	Ratio IC50 [13]	SMILES	inhibition [9] [%]
< 50	< 50	< 50	< 50	99	100	< 50	< 50	< 50	< 50	< 50	–	O[C@H]1CC[C@H](Nc2nccc(-n3ncc4ccccc43)n2)CC1	97
< 50	< 50	< 50	< 50	< 50	99	< 50	< 50	< 50	< 50	< 50	–	O[C@H]1CC[C@H](Nc2nccc(-n3ccc4ccccc43)n2)CC1	91
94	< 50	96	< 50	< 50	100	< 50	< 50	< 50	< 50	< 50	4	O[C@H]1CC[C@H](Nc2nccc(-n3nnc4ccccc43)n2)CC1	99
